Measurements as given in ChEMBL document CHEMBL1156947, “Halogenated analogs of 1'-acetoxychavicol acetate, Rev-export inhibitor from Alpinia galanga, designed from mechanism of action” (Bioorg Med Chem Lett, 2010).
≈ marks a conversion by molar mass, not a printed value.

Columns and labels:
[1] = system: Human immunodeficiency virus 1; assay: Inhibition of HIV1 Rev nuclear export in Saccharomyces pombe expressing GST-NLS-GFP-RevNES fused protein assessed as cellular distribution after 3 hrs by fluorescence microscopy
Procedure, shortened: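 Fission yeast colony grown 24 h at 37 °C in thiamine-free MM medium to induce the GST-NLS-GFP-RevNES fusion. Cells then exposed to samples in medium with 1% DMSO for 3 h at 37 °C. Fusion-protein distribution checked by fluorescence microscopy to give MIC values.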

[2] = Stability assessed as compound remaining up to 180 mins in presence of in fetal bovine serum; assay type: ADME; conditions: cattle, 3 h
Procedure, shortened: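 Sample (0.2 mM ethanol stock) added to RPMI1640 containing 10% FBS, held at 37 °C for 0, 30, 60 or 180 min. Mixture extracted with EtOAc, residue taken up in acetonitrile. Remaining compound measured by reversed-phase HPLC (C18, acetonitrile–water gradient, UV 220 nm), in triplicate.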

[3] = Inhibition of HIV1 HA-tagged Rev nuclear export expressed in human HeLa cells assessed as cellular localization after 12 hrs by FITC-labelled indirect fluorescence microscopy; assay type: cell-based; conditions: Human immunodeficiency virus 1, HeLa
Procedure, shortened: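 HeLa cells (1.0 × 10^5) grown on coverslips in DMEM with 10% FBS, 37 °C, 5% CO2, 24 h. Co-transfected 16 h with plasmids for HA-tagged Rev and Gag (pCRRE/ΔRev). Samples added in medium with 1% DMSO, 12 h at 37 °C. Cells fixed in 4% formaldehyde, methanol-treated, blocked with 10% FBS, then anti-HA and FITC anti-mouse IgG. Rev localization scored by fluorescence microscopy and image analysis.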

Row | SMILES | MIC [1] [µM] | Stability [2] | IC50 [3] [nM]
1 | C=C[C@H](OC(=O)NC)c1ccc(OC(=O)NC)cc1 | > 50 | Stable | –
2 | C=C[C@H](OC(=O)NCCC)c1ccc(OC(=O)NCCC)cc1 | > 50 | Stable | –
3 | C=C[C@H](OC(C)=O)c1ccc(OC(C)=O)cc1 [1'-ACETOXYCHAVICOL ACETATE] | 4.3 | – | 980
4 | C=C[C@H](OC(=O)OC(C)C)c1ccc(OC(=O)OC(C)C)cc1 | > 50 | Stable | –
5 | C=C[C@H](OC(=O)NC(C)C)c1ccc(OC(=O)NC(C)C)cc1 | > 50 | Stable | –
6 | C=C[C@H](OC(=O)NC(C)(C)C)c1ccc(OC(=O)NC(C)(C)C)cc1 | > 50 | Stable | –
7 | C=C[C@H](OC(=O)NCC)c1ccc(OC(=O)NCC)cc1 | > 50 | Stable | –
8 | C=C[C@H](OC(=O)OC(C)C)c1ccc(OC(C)=O)cc1 | > 50 | – | –
9 | C=C[C@H](OC(=O)OC(C)(C)C)c1ccc(OC(=O)OC(C)(C)C)cc1 | > 50 | Stable | –

Further compounds by falling MIC [1], results first:

Row | MIC [1] [µM] | Stability [2] | IC50 [3] [nM] | SMILES
10 | 26 (≈ 7.24 µg/mL) | – | – | C=C[C@H](OC(=O)OCCC)c1ccc(OC(C)=O)cc1
11 | 25 (≈ 6.66 µg/mL) | Stable | – | C=C[C@H](OC(=O)OC)c1ccc(OC(=O)OC)cc1
12 | 25 (≈ 7.36 µg/mL) | Stable | – | C=C[C@H](OC(=O)OCC)c1ccc(OC(=O)OCC)cc1
13 | 19 (≈ 4.98 µg/mL) | – | – | C=C[C@H](OC(=O)C(C)C)c1ccc(OC(C)=O)cc1
14 | 19 (≈ 4.98 µg/mL) | – | – | C=C[C@H](OC(=O)CCC)c1ccc(OC(C)=O)cc1
15 | 10 (≈ 3.22 µg/mL) | Stable | – | C=C[C@H](OC(=O)OCCC)c1ccc(OC(=O)OCCC)cc1
16 | 2.2 (≈ 0.591 µg/mL) | – | 620 | C=C[C@H](OC(C)=O)c1ccc(OC(C)=O)c(Cl)c1
17 | 1.7 (≈ 0.429 µg/mL) | – | 480 | C=C[C@H](OC(C)=O)c1ccc(OC(C)=O)c(F)c1
18 | 1.7 (≈ 0.532 µg/mL) | – | 490 | C=C[C@H](OC(C)=O)c1ccc(OC(C)=O)c(Br)c1
19 | 1.4 (≈ 0.378 µg/mL) | – | 130 | C=C[C@H](OC(C)=O)c1ccc(OC(C)=O)c(F)c1F
